We go through 15 molecules from ChEMBL document CHEMBL1144990, “Alpha1-adrenoceptor antagonists. 6. Structural optimization of pyridazinone-arylpiperazines. Study of the influence on affinity and selectivity of cyclic substituents at the pyridazinone ring and alkoxy groups at the arylpiperazine moiety” (J Med Chem, 2003).

As a reminder, the Ki is the equilibrium dissociation constant of an inhibitor or competing ligand from its target.

The target of assay [1] is T1, Adrenergic receptor alpha-1 (Rattus norvegicus, UniProt P15823+P23944+P43140).
T1 sequence (P15823 whole entry): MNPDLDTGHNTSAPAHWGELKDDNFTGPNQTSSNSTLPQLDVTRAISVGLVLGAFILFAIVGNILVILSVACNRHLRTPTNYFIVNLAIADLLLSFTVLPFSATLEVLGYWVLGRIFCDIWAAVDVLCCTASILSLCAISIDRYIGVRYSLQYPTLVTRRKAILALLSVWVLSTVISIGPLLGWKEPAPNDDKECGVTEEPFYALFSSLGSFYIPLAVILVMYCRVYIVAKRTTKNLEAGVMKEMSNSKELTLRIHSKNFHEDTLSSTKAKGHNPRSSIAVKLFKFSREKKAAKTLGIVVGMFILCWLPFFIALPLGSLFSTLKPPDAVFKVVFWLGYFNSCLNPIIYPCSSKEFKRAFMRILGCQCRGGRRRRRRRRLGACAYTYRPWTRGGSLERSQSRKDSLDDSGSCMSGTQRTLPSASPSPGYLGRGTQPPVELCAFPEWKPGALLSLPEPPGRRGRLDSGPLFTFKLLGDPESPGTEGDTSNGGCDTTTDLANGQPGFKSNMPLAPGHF
T1 sequence (P23944 whole entry): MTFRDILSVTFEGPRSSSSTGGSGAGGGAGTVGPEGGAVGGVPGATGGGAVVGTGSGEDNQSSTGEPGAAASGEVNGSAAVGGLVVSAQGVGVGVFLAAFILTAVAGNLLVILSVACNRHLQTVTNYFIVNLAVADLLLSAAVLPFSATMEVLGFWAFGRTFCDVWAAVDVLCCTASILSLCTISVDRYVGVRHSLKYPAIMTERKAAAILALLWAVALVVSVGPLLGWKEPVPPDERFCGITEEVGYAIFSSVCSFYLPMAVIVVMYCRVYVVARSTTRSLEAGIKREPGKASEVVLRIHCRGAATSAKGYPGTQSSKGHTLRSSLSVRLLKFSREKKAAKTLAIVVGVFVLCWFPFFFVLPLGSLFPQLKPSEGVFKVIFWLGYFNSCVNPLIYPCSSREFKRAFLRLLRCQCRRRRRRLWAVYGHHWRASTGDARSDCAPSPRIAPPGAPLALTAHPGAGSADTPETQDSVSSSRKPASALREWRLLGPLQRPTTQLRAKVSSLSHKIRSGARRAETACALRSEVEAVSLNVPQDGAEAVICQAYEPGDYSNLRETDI
T1 sequence (P43140 whole entry): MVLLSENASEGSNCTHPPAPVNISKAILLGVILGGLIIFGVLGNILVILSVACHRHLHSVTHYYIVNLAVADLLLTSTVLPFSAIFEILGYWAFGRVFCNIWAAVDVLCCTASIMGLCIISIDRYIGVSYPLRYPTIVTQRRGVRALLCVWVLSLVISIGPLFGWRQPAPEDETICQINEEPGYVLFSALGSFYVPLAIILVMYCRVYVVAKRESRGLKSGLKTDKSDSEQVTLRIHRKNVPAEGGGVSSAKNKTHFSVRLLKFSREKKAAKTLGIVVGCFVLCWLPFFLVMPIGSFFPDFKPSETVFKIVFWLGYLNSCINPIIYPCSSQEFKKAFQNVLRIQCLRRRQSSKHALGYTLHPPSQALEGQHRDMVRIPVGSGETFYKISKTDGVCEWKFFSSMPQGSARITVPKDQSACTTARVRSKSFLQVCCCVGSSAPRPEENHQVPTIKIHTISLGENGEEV
As to the kind of experiment: Binding affinity for Alpha-1 adrenergic receptor in rat cortex membranes using [3H]-prazosin as radioligand. The format is cell membranes.

Assay [2] has as its target T2, Adrenergic receptor alpha-2 (Rattus norvegicus, UniProt P22086+P19328+P22909).
T2 sequence (P22086 whole entry): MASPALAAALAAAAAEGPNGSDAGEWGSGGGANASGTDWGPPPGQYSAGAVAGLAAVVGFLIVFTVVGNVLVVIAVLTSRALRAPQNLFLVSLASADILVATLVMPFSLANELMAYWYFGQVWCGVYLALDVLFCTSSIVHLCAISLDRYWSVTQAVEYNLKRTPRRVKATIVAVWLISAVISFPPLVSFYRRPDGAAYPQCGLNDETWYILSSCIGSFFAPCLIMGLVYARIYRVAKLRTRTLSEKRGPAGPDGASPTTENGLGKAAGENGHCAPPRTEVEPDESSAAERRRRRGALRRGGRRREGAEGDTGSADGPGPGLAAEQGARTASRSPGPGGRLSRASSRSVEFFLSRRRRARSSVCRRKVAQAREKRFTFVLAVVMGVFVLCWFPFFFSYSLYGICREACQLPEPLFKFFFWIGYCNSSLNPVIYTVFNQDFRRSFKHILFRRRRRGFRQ
T2 sequence (P19328 whole entry): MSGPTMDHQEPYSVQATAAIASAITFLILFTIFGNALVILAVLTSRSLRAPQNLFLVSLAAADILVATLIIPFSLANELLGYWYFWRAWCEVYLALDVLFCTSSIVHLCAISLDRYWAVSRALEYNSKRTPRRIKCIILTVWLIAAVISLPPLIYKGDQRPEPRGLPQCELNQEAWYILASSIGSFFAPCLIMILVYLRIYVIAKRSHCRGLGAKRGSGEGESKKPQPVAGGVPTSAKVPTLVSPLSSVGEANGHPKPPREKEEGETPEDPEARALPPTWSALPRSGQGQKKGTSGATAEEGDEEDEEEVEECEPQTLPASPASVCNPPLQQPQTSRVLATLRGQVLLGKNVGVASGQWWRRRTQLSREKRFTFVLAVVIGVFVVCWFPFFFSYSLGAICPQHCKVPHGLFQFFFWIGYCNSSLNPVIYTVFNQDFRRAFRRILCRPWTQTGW
T2 sequence (P22909 whole entry): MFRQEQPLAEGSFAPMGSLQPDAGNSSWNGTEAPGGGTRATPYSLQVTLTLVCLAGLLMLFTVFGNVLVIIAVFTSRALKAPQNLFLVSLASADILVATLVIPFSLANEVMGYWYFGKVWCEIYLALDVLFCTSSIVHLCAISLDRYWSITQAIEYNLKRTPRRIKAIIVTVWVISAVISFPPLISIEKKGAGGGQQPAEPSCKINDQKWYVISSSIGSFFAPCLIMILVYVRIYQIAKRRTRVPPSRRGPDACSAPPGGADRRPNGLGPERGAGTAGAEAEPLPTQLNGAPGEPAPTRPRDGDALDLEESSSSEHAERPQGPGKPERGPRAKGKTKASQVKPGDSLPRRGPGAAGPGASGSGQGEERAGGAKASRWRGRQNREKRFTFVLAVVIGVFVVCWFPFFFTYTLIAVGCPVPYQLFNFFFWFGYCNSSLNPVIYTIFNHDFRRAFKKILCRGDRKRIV
As to the kind of experiment: Binding affinity for Alpha-2 adrenergic receptor in rat cortex membranes using [3H]rauwolscine as radioligand. The format is cell membranes.

Assay [3] deals with T3, 5-hydroxytryptamine receptor 1A (Rattus norvegicus, UniProt P19327).
T3 sequence (P19327 whole entry): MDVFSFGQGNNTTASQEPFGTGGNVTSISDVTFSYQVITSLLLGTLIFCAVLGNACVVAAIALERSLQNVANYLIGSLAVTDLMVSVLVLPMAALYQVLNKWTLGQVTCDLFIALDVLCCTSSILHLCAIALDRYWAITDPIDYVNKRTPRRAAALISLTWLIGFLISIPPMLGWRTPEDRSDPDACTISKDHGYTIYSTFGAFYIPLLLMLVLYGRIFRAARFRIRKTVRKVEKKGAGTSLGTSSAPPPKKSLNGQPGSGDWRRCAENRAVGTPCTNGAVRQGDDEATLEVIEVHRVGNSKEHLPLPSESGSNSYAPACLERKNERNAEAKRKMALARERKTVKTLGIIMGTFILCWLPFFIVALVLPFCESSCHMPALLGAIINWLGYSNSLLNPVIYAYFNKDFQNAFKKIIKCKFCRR
As to the kind of experiment: Displacement of [3H]8-OH-DPAT from 5-hydroxytryptamine 1A receptor of rat cortex membranes. The format is cell membranes, Membrane. The gist of the method: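 Competition binding with seven drug concentrations, each in triplicate, across three separate experiments. IC50 values were converted to Ki by the Cheng–Prusoff equation, Ki = IC50/(1 + [L]/Kd), where [L] is the radioligand concentration and Kd its dissociation constant. Ki is reported as mean ± SD.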
Background: In a radioligand displacement assay an active substance lowers the binding of a labelled ligand.

Assay [4] deals with T1, Adrenergic receptor alpha-1. Kind of assay: Intrinsic activity towards Alpha-1 adrenergic receptor by the displacement of [3H]prazosin from rat cerebral cortex membrane in presence of 1 nM GTP. The format is tissue-based.
For assay [5] the target is unchanged. Kind of assay: Intrinsic activity towards Alpha-1 adrenergic receptor by the displacement of [3H]prazosin from rat cerebral cortex membrane in absence of 1 nM GTP. Type of assay: tissue-based.
Assay [6] concerns the target Adrenergic receptor alpha-1 (Rattus norvegicus) (UniProt P15823+P23944+P43140).

On to `CCOc1ccccc1N1CCN(CCCCCCCn2ncc(Cl)c(N3CCN(C(=O)c4ccco4)CC3)c2=O)CC1`, for which the Ki in assay [1] was 0.23 nM; in assay [2] it was 0.8 nM; in assay [3], 0.35 nM.
Regarding `CCOc1ccccc1OCCN1CCN(c2cnn(CCCCCCCN3CCN(c4ccccc4OC(C)C)CC3)c(=O)c2Cl)CC1`, the Ki is 0.22 nM in assay [4], 0.28 nM in assay [5] and 2.54 nM in assay [3]. Moreover, the GTP shift in assay [6] was 0.8.
Turning to `COc1ccccc1N1CCN(CCCCCCCn2ncc(Cl)c(N3CCN(CC4COc5ccccc5O4)CC3)c2=O)CC1` (configuration not stated), the Ki turned out to be 0.54 nM in assay [1], 1.45 nM in assay [2] and 0.4 nM in assay [3].
Consider `CC(C)Oc1ccccc1N1CCN(CCCCCCCn2ncc(Cl)c(N3CCN(C(=O)c4ccco4)CC3)c2=O)CC1`, for which the Ki was found to be 0.08 nM in assay [1], 0.66 nM in assay [2] and 1.16 nM in assay [3].
For `CC(C)Oc1ccccc1N1CCN(CCCCCCCn2ncc(Cl)c(N3CCN(CC4COc5ccccc5O4)CC3)c2=O)CC1` (configuration not stated), in that order: 0.32 nM, 13.4 nM and 1.52 nM.
Turning to `COc1cc2nc(N3CCN(C(=O)c4ccco4)CC3)nc(N)c2cc1OC`, the GTP shift in assay [6] is 1.2.
For `COc1ccccc1OCCN1CCN(c2cnn(CCCCCCCN3CCN(c4ccccc4OC)CC3)c(=O)c2Cl)CC1`, the Ki in assay [1] came out at 1.45 nM.
In the case of `CCOc1ccccc1N1CCN(CCCCCCCn2ncc(Cl)c(N3CCN(CC4COc5ccccc5O4)CC3)c2=O)CC1` (configuration not stated), the Ki in assay [1] worked out at 0.43 nM; in assay [2], 2.4 nM; in assay [3], 1.02 nM.
Consider `CCOc1ccccc1OCCN1CCN(c2cnn(CCCCCCCN3CCN(c4ccccc4OCC)CC3)c(=O)c2Cl)CC1`, for which, in assay [3], the Ki is 1.32 nM.
With `CCOc1ccccc1N1CCN(CCCCCCCn2ncc(N3CCN(CC4COc5ccccc5O4)CC3)c(Cl)c2=O)CC1` (configuration not stated), the Ki in assay [1] amounted to 0.42 nM; in assay [2], 2.16 nM; in assay [3] it was 49.8 nM.
As to `COc1ccccc1N1CCN(CCCCCCCn2ncc(Cl)c(N3CCN(C(=O)c4ccco4)CC3)c2=O)CC1`, the Ki in assay [1] is 0.37 nM; in assay [2], 1.23 nM; in assay [3], 0.42 nM.
For `COc1ccccc1N1CCN(CCCCCCCn2ncc(N3CCN(CC4COc5ccccc5O4)CC3)c(Cl)c2=O)CC1` (configuration not stated), in that order: 1.68 nM, 0.85 nM and 11.1 nM.
With `CC(C)Oc1ccccc1N1CCN(CCCCCCCn2ncc(N3CCN(CC4COc5ccccc5O4)CC3)c(Cl)c2=O)CC1` (configuration not stated), the Ki in assay [4] was determined as 0.33 nM; in assay [1], 0.31 nM; in assay [5], 0.23 nM; in assay [2], 3.34 nM; in assay [3], 2.47 nM. Further, the GTP shift in assay [6] is 1.4.
With `CCOc1ccccc1OCCN1CCN(c2cnn(CCCCCCCN3CCN(c4ccccc4OC)CC3)c(=O)c2Cl)CC1`, the Ki in assay [3] amounted to 0.82 nM.
As for `CC(C)Oc1ccccc1N1CCN(CCCCCCCn2ncc(N3CCN(C(=O)c4ccco4)CC3)c(Cl)c2=O)CC1`, the Ki is 0.081 nM in assay [4], 0.047 nM in assay [5] and 0.9 nM in assay [3]. The GTP shift in assay [6] stood at 1.7.
